The subject of series [1] is Platelet. The series is described as follows: Antiplatelet activity in platelet rich plasma (unknown origin) assessed as inhibition of arachidonic acid-induced platelet aggregation at 0.05 mM relative to control. Type of series: functional.
Series [2] can be described thus: Metabolic stability in simulated intestinal fluid at pH 6.8 measured immediately after compound addition by HPLC analysis. The note with it: read-out: Stability. The series is classed as ADME. The gist of the method: (§1)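 Gastric fluid was 1% pepsin in water, pH 1.5. Intestinal fluid was 1% trypsin with 0.68% KH2PO4, pH 6.8. Compound (100 mM DMSO stock) was diluted 1:1000 into each, in triplicate. Incubation was at 37 °C for 0, 2, 4, 6, 16 or 24 h. Acetonitrile (3 volumes) stopped it, then HPLC at 254 nm.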

Series [3] concerns Platelet. The series is described as follows: Antiplatelet activity in platelet rich plasma (unknown origin) assessed as inhibition of ADP-induced platelet aggregation at 0.2 mM relative to control. The series is classed as functional.
Series [4] relates to Platelet. The series is described as follows: Antiplatelet activity in platelet rich plasma (unknown origin) assessed as inhibition of arachidonic acid-induced platelet aggregation at 0.1 mM relative to control. The series is classed as functional.
A short description of series [5]: Metabolic stability in simulated gastric fluid at pH 1.5 measured after 24 hrs by HPLC analysis. The series is classed as ADME. Conditions: read-out: Stability. The gist of the method:
as §1

The test system of series [6] is 3T3-L1. As to the kind of experiment: Inhibition of MDA level in TNF-alpha-induced insulin resistant mouse 3T3L1 cells at 3 to 10 uM after 48 hrs. The series is classed as functional, cell-based.
Series [7] has as its system Platelet. The series is described as follows: Antiplatelet activity in platelet rich plasma (unknown origin) assessed as inhibition of arachidonic acid-induced platelet aggregation at 0.8 mM relative to control. Type of series: functional.
The subject of series [8] is Platelet. As to the kind of experiment: Antiplatelet activity in platelet rich plasma (unknown origin) assessed as inhibition of ADP-induced platelet aggregation at 1.6 mM relative to control. Type of series: functional.
Series [9] relates to 3T3-L1. As to the kind of experiment: Inhibition of ROS production in TNF-alpha-induced insulin resistant mouse 3T3L1 cells at 3 to 10 uM after 48 hrs by DCFH-DA dye-based fluorescence assay. Type of series: functional, cell-based.
Series [10] is described as follows: Metabolic stability in simulated intestinal fluid at pH 6.8 measured after 24 hrs by HPLC analysis. Type of series: ADME. The note with it: read-out: Stability. The gist of the method: as §1
Series [11] relates to Mus musculus. As to the kind of experiment: Cardioprotective activity in db/db BKS.Cg-Dock7m +/+ Leprdb/J mouse assessed as decrease in serum TNF-alpha level at 27 umol/kg, po administered as daily dose via gavage treated for 18 days by ELISA. Type of series: functional, organism-based. Put shortly: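 db/db mice were gavaged daily for 18 days in 0.5% CMC-Na, with vehicle-treated model and C57BL/6 control groups. Tail vein blood was collected and serum TNF-α and cTnI measured by commercial ELISA kits. Six individual experiments, mean ± SD, one-way ANOVA.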
(In general: ELISA stands for enzyme-linked immunosorbent assay.)

Series [12] is described as follows: Metabolic stability in human liver microsomes after 6 hrs in presence of NADPH by HPLC analysis. The note with it: read-out: Stability. Type of series: ADME, Microsome. Put shortly:
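Compound (100 mM DMSO stock) was added in triplicate to 0.1 M phosphate buffer pH 7.4 with 3.3 mM MgCl2 and human liver microsomes, then preincubated 5 min at 37 °C. NADPH (1.3 mM stock) was added and incubation continued 0, 0.5, 1, 2 or 6 h. Acetonitrile quench, then HPLC at 254 nm.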
Background: Liver microsomes are a subcellular fraction often used to study metabolism.

The subject of series [13] is 3T3-L1. The series is described as follows: Induction of nitric oxide mediated increase in insulin-stimulated 2-NBDG uptake in TNF-alpha-induced insulin resistant mouse 3T3L1 cells at 3 to 10 uM preincubated for 48 hrs followed by 2-NBDG addition measured after 30 mins in presence of nitric oxide scavenger C-PTIO by fluorescence assay. The series is classed as functional, cell-based. The gist of the method:
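Day-8 differentiated 3T3-L1 adipocytes received TNF-α (4 ng/mL) daily for 4 days. They were pretreated in triplicate for 48 h (C-PTIO 20 μM where indicated), then given 100 μM 2-NBDG at 37 °C for 30 min in the dark, with or without insulin. After KRP washes, fluorescence was read at Ex/Em 485/515 nm. Three experiments, mean ± SD.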

The subject of series [14] is Platelet. The series is described as follows: Antiplatelet activity in platelet rich plasma (unknown origin) assessed as inhibition of ADP-induced platelet aggregation at 0.4 mM relative to control. The series is classed as functional.
Series [15] relates to 3T3-L1. As to the kind of experiment: Inhibition of ROS production in TNF-alpha-induced insulin resistant mouse 3T3L1 cells at 3 to 10 uM after 48 hrs in presence of nitric oxide scavenger C-PTIO by DCFH-DA dye-based fluorescence assay. Type of series: functional, cell-based.
The nature of series [16]: Metabolic stability in simulated intestinal fluid at pH 6.8 measured after 6 hrs by HPLC analysis. The series is classed as ADME. Conditions: read-out: Stability. The gist of the method:
as §1

In series [17] the test system is 3T3-L1. The series is described as follows: Induction of nitric oxide production in TNF-alpha-induced insulin resistant mouse 3T3L1 cells at 3 to 10 uM after 0.5 to 6 hrs in presence of nitric oxide scavenger C-PTIO by DAF-FM-2DA dye-based fluorescence assay. Type of series: functional, cell-based. Put shortly: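 Insulin-resistant 3T3-L1 adipocytes (TNF-α 4 ng/mL, 4 days) were treated for varying times, with or without 20 μM C-PTIO. Vehicle was DMSO 0.1% or NaOH 10 μM. Cells were washed in KRP, loaded with 10 μM DAF-FM-2DA in pH 7.4 PBS at 37 °C for 30 min, and read at Ex/Em 485/515 nm. Three experiments.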

The subject of series [18] is 3T3-L1. The series is described as follows: Induction of superoxide dismutase level in TNF-alpha-induced insulin resistant mouse 3T3L1 cells at 10 uM after 48 hrs. Type of series: functional, cell-based. The gist of the method:
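3T3-L1 preadipocytes were differentiated, and mature adipocytes made insulin resistant with TNF-α (4 ng/mL) daily for 4 days. Cells were then treated in triplicate for 48 h, with or without 20 μM C-PTIO. Lysate GSH, SOD and MDA were measured with kits. Three experiments, mean ± SD.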

Series [19] has as its system Platelet. The series is described as follows: Antiplatelet activity in platelet rich plasma (unknown origin) assessed as inhibition of ADP-induced platelet aggregation at 1 mM relative to control. Type of series: functional.
The test system of series [20] is Mus musculus. As to the kind of experiment: Antidiabetic activity in spontaneous db/db BKS.Cg-Dock7m +/+ Leprdb/J mouse assessed as decrease in blood glucose AUC at 10 mg/kg, po administered as daily dose via gavage for 18 days measured on day 12 up to 120 mins post glucose challenge by oral glucose tolerance test. Type of series: functional, organism-based. The gist of the method: (§2)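 Male db/db mice (BKS.Cg-Dock7m +/+ Leprdb/J), 6 weeks old on purchase, randomized, n=8 per group. Dosed by gavage in 0.5% CMC-Na daily for 18 consecutive days. Vehicle-dosed db/db and C57BL/6 mice served as model and control. Fasting glucose was read by glucometer every three days. On day 12, after an overnight fast, 2 g/kg glucose was given orally. Blood glucose was read at 0–120 min and AUC calculated. Mean ± SEM.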

Series [21] deals with Platelet. The series is described as follows: Antiplatelet activity in platelet rich plasma (unknown origin) assessed as inhibition of arachidonic acid-induced platelet aggregation at 4 mM relative to control. The series is classed as functional.
Series [22] has as its system Platelet. The series is described as follows: Antiplatelet activity in platelet rich plasma (unknown origin) assessed as inhibition of ADP-induced platelet aggregation at 4 mM relative to control. Type of series: functional.
The test system of series [23] is Platelet. As to the kind of experiment: Antiplatelet activity in platelet rich plasma (unknown origin) assessed as inhibition of arachidonic acid-induced platelet aggregation at 8 mM relative to control. The series is classed as functional.
The subject of series [24] is Mus musculus. The series is described as follows: Antidiabetic activity in spontaneous db/db BKS.Cg-Dock7m +/+ Leprdb/J mouse assessed as decrease in fasting blood glucose level at 10 mg/kg, po administered as daily dose via gavage for 18 days measured on day 9 post last dose by glucometric analysis. The series is classed as functional, organism-based. Put shortly:
as §2

The subject of series [25] is Platelet. As to the kind of experiment: Antiplatelet activity in platelet rich plasma (unknown origin) assessed as inhibition of ADP-induced platelet aggregation at 16 mM relative to control. Type of series: functional.

Active and inactive are the calls of the source. No cut-off for these calls is given here.

For orientation: inhibition means the relative decrease from the control value, in per cent. For `CCN(CC)/[N+]([O-])=N/OCOC(=O)/C=C/c1ccc(OC(=O)OCN2C(=O)SC(Cc3ccc(OCCN(C)c4ccccn4)cc3)C2=O)c(OC)c1` (stereo not given), the inhibition at 50 µM in series [1] amounted to 9.2%. In addition, the remaining at 0 h in series [2] is 100%. The inhibition at 200 µM in [3] stood at 9.9%. Further, in [4], the inhibition at 100 µM stood at 21.6%. The remaining at 24 h was 82.6% in [5] and 75.5% in [10]. Also, the inhibition entry in series [6] and in [9] was “Active” each time. Further, the inhibition at 800 µM in series [7] is 51.6%. In series [8], the inhibition at 1600 µM amounted to 47%. Further, the outcome in series [11] was Active. Also, the remaining at 6 h is 82% in series [12] and 87.6% in series [16]. Besides, the outcome in [13] and in [17] was inactive. The inhibition at 400 µM in series [14] stood at 18.8%. In [15], the inhibition result was “inactive”.

Take `CN(CCOc1ccc(CC2SC(=O)NC2=O)cc1)c1ccccn1` (stereo not given) [ROSIGLITAZONE]: the outcome in series [18], in series [20] and in series [24] was Active. The inhibition at 1000 µM in series [19] was found to be 6.1%. Also, the inhibition at 4000 µM in series [21] came out at 42.2%; in series [22] it was 43.1%. Moreover, the inhibition at 8000 µM in [23] turned out to be 54.4%. The inhibition at 16000 µM in series [25] worked out at 68.9%.
